According to ChEMBL document CHEMBL1149336, “Fumarranol, a rearranged fumagillin analogue that inhibits angiogenesis in vivo” (J Med Chem, 2006):
Active and inactive are the calls of the source. The rule behind the calls is not given here.

How the values were obtained:
[1] = target: Methionine aminopeptidase 2 (Homo sapiens) (UniProt P50579); assay: Inhibition of human MetAP2 at 100 uM
[2] = system: AEC; assay: Antiproliferative activity against BAEC at 100 uM; type: functional, cell-based; conditions: Bos taurus
[3] = system: AEC; assay: Antiproliferative activity against BAEC; conditions: Bos taurus
[4] = system: Mus musculus; assay: Inhibition of VEGF and FGF-stimulated angiogenesis in mouse at 90 mg/kg by Matrigel plug assay; type: functional, organism-based; set-up: dose 90 mg/kg
Outline: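 Matrigel with VEGF and basic FGF injected subcutaneously into mice and left 10 days while new vessels grew in. Compound given at 90 mg/kg/day. Vessel ingrowth was judged by the red colour of the plug and by MAS-trichrome staining of plug slices.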

[5] = system: Mus musculus; assay: Ulceration in mouse at 90 mg/kg; type: functional, organism-based; set-up: dose 90 mg/kg
Outline: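 Mice in the VEGF/bFGF matrigel-plug study were dosed at 90 mg/kg/day and their skin was inspected for ulceration.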

[6] = system: Mus musculus; assay: Ulceration in mouse at 30 mg/kg; type: functional, organism-based; set-up: dose 30 mg/kg
[7] = system: Mus musculus; assay: Inhibition of VEGF and FGF-stimulated angiogenesis in mouse at 30 mg/kg by Matrigel plug assay; type: functional, organism-based; set-up: dose 30 mg/kg
Outline: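 Mice received subcutaneous matrigel containing VEGF and basic FGF, with the agent dosed at 30 mg/kg/day. After 10 days, vessel ingrowth into the plug was judged by the plug's red colour and by MAS-trichrome staining of matrigel slices to visualize blood vessels.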

Chain of Methionine aminopeptidase 2 (Homo sapiens) (P50579 2-478 limits assumed): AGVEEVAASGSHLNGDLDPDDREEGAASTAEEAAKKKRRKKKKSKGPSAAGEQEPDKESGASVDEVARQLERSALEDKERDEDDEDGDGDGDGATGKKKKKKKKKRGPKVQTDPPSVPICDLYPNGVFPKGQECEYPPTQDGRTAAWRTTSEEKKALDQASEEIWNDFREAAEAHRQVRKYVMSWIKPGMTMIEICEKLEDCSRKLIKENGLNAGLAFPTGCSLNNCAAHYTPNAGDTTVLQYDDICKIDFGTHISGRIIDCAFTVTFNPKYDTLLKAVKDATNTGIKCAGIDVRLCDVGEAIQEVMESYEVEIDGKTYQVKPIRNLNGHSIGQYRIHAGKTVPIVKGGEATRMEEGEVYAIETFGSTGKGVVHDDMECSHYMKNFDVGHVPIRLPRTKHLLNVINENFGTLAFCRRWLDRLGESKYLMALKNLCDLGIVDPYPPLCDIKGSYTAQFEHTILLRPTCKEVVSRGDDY

Row | SMILES | Activity [1] | Activity [2] | IC50 [3] [nM] | other results
1 | COC[C@@]12CCC(=O)[C@]1(OC)C2[C@@]1(C)O[C@@H]1CC=C(C)C (stereo not given in full) | inactive | inactive | – | –
2 | CCOC(=O)CCCC/C=C/C[C@H]1O[C@]1(C)C1[C@]2(CO)CCC(=O)[C@]12OC (stereo not given in full) | inactive | inactive | – | –
3 | CO[C@@]12C([C@@]3(C)O[C@@H]3CC=C(C)C)[C@]1(CO)CC[C@H]2O (stereo not given in full) | inactive | inactive | – | –
4 | CO[C@]12C(=O)CC[C@@]1(CO)C2C(C)CCC=C(C)C (stereo not given in full) | – | – | 4000 | –
5 | CO[C@]12C(=O)/C(=C/c3ccco3)C[C@@]1(CO)C2[C@@]1(C)O[C@@H]1CC=C(C)C (stereo not given in full) | inactive | inactive | – | –
6 | CO[C@]12C(=O)CC[C@@]1(C=O)C2[C@@]1(C)O[C@@H]1CC=C(C)C (stereo not given in full) | – | – | 370 | –
7 | CO[C@]12C(=O)CC[C@@]1(CN1C(=O)c3ccccc3C1=O)C2[C@@]1(C)O[C@@H]1CC=C(C)C (stereo not given in full) | inactive | inactive | – | –
8 | CO[C@@H]1C(=O)CC[C@](O)(C=O)[C@H]1[C@@]1(C)O[C@@H]1CC=C(C)C [FUMAGALONE] | – | – | 52 | –
9 | CO[C@]12C(=O)CC[C@@]1(CO)[C@H]2/C(C)=C/CC=C(C)C | – | – | 1780 | –
10 | CO[C@]12C(=O)CC[C@@]1(CO)C2[C@@]1(C)O[C@@H]1CC=C(C)C (stereo not given in full) [FUMARRANOL] | – | – | 34 | Activity [4]: Active; Activity [5]: inactive
11 | CO[C@@H]1[C@H](OC(=O)NC(=O)CCl)CC[C@]2(CO2)[C@H]1[C@@]1(C)O[C@@H]1CC=C(C)C [O-CHLOROACETYLCARBAMOYLFUMAGILLOL] | – | – | 0.037 | Activity [6]: Active; Activity [7]: Active
